Data reported in ChEMBL document CHEMBL3259675, “Novel N-substituted sophoridinol derivatives as anticancer agents” (Eur J Med Chem, 2014).
Blank lines part the entries; values can stand above or below the compound they belong to.

Experiments:
HepG2 [1] = assay: Antiproliferative activity against human HepG2 cells assessed as growth inhibition at 10 ug/ml after 48 hrs by MTT assay; format: functional; settings: HepG2, 48 h
Procedure, shortened: (§1)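 Cell lines from ATCC, grown in MEM-EBSS with 10% FBS and 1% penicillin-streptomycin at 37 °C, 5% CO2. Seeded at 4000 cells/well, left 24 h, then exposed to a concentration series for 48 h. Growth read by MTT. Percent inhibition was computed at each concentration and IC50 derived from it. Triplicate determinations, reported as mean SD.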

HepG2 [2] = assay: Antiproliferative activity against human HepG2 cells assessed as growth inhibition after 48 hrs by MTT assay; format: functional, cell-based; settings: HepG2, 48 h; procedure, shortened: as §1
HCT-116 = assay: Antiproliferative activity against human HCT116 cells assessed as growth inhibition after 48 hrs by MTT assay; format: functional, cell-based; settings: HCT-116, 48 h; procedure, shortened: as §1
NCI-H1299 = assay: Antiproliferative activity against human NCI-H1299 cells assessed as growth inhibition after 48 hrs by MTT assay; format: functional, cell-based; settings: NCI-H1299, 48 h; procedure, shortened: as §1
[3] = Antiproliferative activity against human U87 cells assessed as growth inhibition after 48 hrs by MTT assay; format: functional, cell-based, U-87MG ATCC; settings: U-87 MG; procedure, shortened: as §1
MCF7 = assay: Antiproliferative activity against human MCF7 cells assessed as growth inhibition after 48 hrs by MTT assay; format: functional, cell-based; settings: MCF7, 48 h; procedure, shortened: as §1
KB = assay: Antiproliferative activity against human KB cells assessed as growth inhibition after 48 hrs by MTT assay; format: functional, cell-based; procedure, shortened: as §1
[4] = Cmax in Sprague-Dawley rat at 5 mg/kg, iv administered as single dose; format: ADME, organism-based; set-up: dose 5 mg/kg, route intravenous; settings: in vivo
Procedure, shortened: (§2)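 Male rats, 3 per study, each given a single dose of 25 mg/kg orally (ig) or 5 mg/kg iv. PK parameters from non-compartmental analysis. Oral bioavailability calculated from the ig and iv data.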

[5] = Cmax in Sprague-Dawley rat at 25 mg/kg, ig administered as single dose; format: ADME, organism-based; set-up: dose 25 mg/kg, route intragastric; settings: in vivo, po; procedure, shortened: as §2
[6] = Tmax in Sprague-Dawley rat at 5 mg/kg, iv administered as single dose; format: ADME, organism-based; set-up: dose 5 mg/kg, route intravenous; settings: in vivo; procedure, shortened: as §2
[7] = Tmax in Sprague-Dawley rat at 25 mg/kg, ig administered as single dose; format: ADME, organism-based; set-up: dose 25 mg/kg, route intragastric; settings: in vivo, po; procedure, shortened: as §2
[8] = AUC (0 to time) in Sprague-Dawley rat at 5 mg/kg, iv administered as single dose; format: ADME, organism-based; set-up: dose 5 mg/kg, route intravenous; settings: plasma
Procedure, shortened: (§3)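 Single dose given to three male rats per study, by oral gavage or intravenous injection. AUC was derived by non-compartmental analysis, n = 3.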

[9] = AUC (0 to time) in Sprague-Dawley rat at 25 mg/kg, ig administered as single dose; format: ADME, organism-based; set-up: dose 25 mg/kg, route intragastric; settings: plasma, po; procedure, shortened: as §3
[10] = Mean residence time in Sprague-Dawley rat at 5 mg/kg, iv administered as single dose; format: ADME, organism-based; set-up: dose 5 mg/kg, route intravenous; settings: in vivo; procedure, shortened: as §2
[11] = Mean residence time in Sprague-Dawley rat at 25 mg/kg, ig administered as single dose; format: ADME, organism-based; set-up: dose 25 mg/kg, route intragastric; settings: in vivo, po; procedure, shortened: as §2
[12] = Half life in Sprague-Dawley rat at 5 mg/kg, iv administered as single dose; format: ADME, organism-based; set-up: dose 5 mg/kg, route intravenous; settings: in vivo; procedure, shortened: as §2
[13] = Half life in Sprague-Dawley rat at 25 mg/kg, ig administered as single dose; format: ADME, organism-based; set-up: dose 25 mg/kg, route intragastric; settings: in vivo, po; procedure, shortened: as §2
[14] = Oral bioavailability in Sprague-Dawley rat at 25 mg/kg administered as single dose; format: ADME, organism-based; settings: in vivo; procedure, shortened: as §2
Mus musculus [15] = assay: Toxicity in mouse at 250 to 1000 mg/kg, ig; format: organism-based; set-up: dose 250-1000 mg/kg, route intragastric; settings: in vivo, po
Procedure, shortened: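 Single-dose toxicity in mice: compound given intragastrically at 250, 500 or 1000 mg/kg, with deaths monitored.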

Mus musculus [16] = assay: Toxicity in mouse assessed as body weight at 250 to 1000 mg/kg, ig; format: organism-based; set-up: dose 250-1000 mg/kg, route intragastric; settings: in vivo, po
HepG2 [17] = assay: Cell cycle arrest in human HepG2 cells assessed as accumulation at G0/G1 phase at 2.5 ug/ml after 24 hrs by FACS flow cytometric analysis (reference value: 4.1 %); format: functional; settings: HepG2, 24 h
Procedure, shortened: (§4)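 HepG2 cells exposed to 0, 2.5, 5 or 10 µg/ml for 24 h, then harvested. Fixed in 70% ethanol and held at −20 °C. Cell-cycle distribution determined by flow cytometry, with untreated cells as control.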

HepG2 [18] = assay: Cell cycle arrest in human HepG2 cells assessed as accumulation at G0/G1 phase at 5 ug/ml after 24 hrs by FACS flow cytometric analysis (reference value: 4.1 %); format: functional; settings: HepG2, 24 h; procedure, shortened: as §4
HepG2 [19] = assay: Cell cycle arrest in human HepG2 cells assessed as accumulation at G0/G1 phase at 10 ug/ml after 24 hrs by FACS flow cytometric analysis (reference value: 4.1 %); format: functional; settings: HepG2, 24 h; procedure, shortened: as §4

SMILES: CCCCN1C[C@H]2CCCN3CCC[C@@H]([C@H]23)[C@H]1CCCCO
inhibition at 10 µg/mL (HepG2 [1]): 19.7%

SMILES: CC(C)(C)CN1C[C@H]2CCCN3CCC[C@@H]([C@H]23)[C@H]1CCCCO
inhibition at 10 µg/mL (HepG2 [1]): 95.7%

SMILES: CC(C)CN1C[C@H]2CCCN3CCC[C@@H]([C@H]23)[C@H]1CCCCO
inhibition at 10 µg/mL (HepG2 [1]): 9.1%

SMILES: OCCCC[C@@H]1[C@H]2CCCN3CCC[C@H](CN1Cc1ccccc1)[C@@H]23
inhibition at 10 µg/mL (HepG2 [1]): 18.7%

SMILES: Cc1ccc(CN2C[C@H]3CCCN4CCC[C@@H]([C@H]34)[C@H]2CCCCO)cc1
inhibition at 10 µg/mL (HepG2 [1]): 17.8%

SMILES: OCCCC[C@@H]1[C@H]2CCCN3CCC[C@H](CN1Cc1ccccc1F)[C@@H]23
inhibition at 10 µg/mL (HepG2 [1]): 30.9%

SMILES: OCCCC[C@@H]1[C@H]2CCCN3CCC[C@H](CN1Cc1cccc(F)c1)[C@@H]23
inhibition at 10 µg/mL (HepG2 [1]): 24.3%

SMILES: OCCCC[C@@H]1[C@H]2CCCN3CCC[C@H](CN1Cc1ccc(F)cc1)[C@@H]23
inhibition at 10 µg/mL (HepG2 [1]): 35.7%

SMILES: OCCCC[C@@H]1[C@H]2CCCN3CCC[C@H](CN1Cc1ccccc1Cl)[C@@H]23
inhibition at 10 µg/mL (HepG2 [1]): 88.1%

IC50 (HepG2 [2]): 9.37 µM
IC50 (HCT-116): 10.6 µM
IC50 (NCI-H1299): 5.55 µM
IC50 (MCF7): 5.73 µM
IC50 (KB): 19.7 µM
Cmax [4]: 3.43 µM
Cmax [5]: 5.25 µM
Tmax [6]: 0.25 h
Tmax [7]: 0.66 h
AUC [8]: 20.5 µM·h
AUC [9]: 18.6 µM·h
MRT [10]: 2.39 h
MRT [11]: 3.28 h
half-life [12]: 4.46 h
half-life [13]: 3.87 h
bioavailability [14]: 18%
SMILES: OCCCC[C@@H]1[C@H]2CCCN3CCC[C@H](CN1Cc1ccc(Cl)cc1)[C@@H]23
inhibition at 10 µg/mL (HepG2 [1]): 87.7%
IC50 [3]: 4.52 µM
Activity (Mus musculus [15]): Non-toxic
Activity (Mus musculus [16]): Non-toxic
inhibition at 2.5 µg/mL (HepG2 [17]): 4.1%
inhibition at 5 µg/mL (HepG2 [18]): 3.3%
inhibition at 10 µg/mL (HepG2 [19]): 3.3%

SMILES: OCCCC[C@@H]1[C@H]2CCCN3CCC[C@H](CN1Cc1ccncc1)[C@@H]23
inhibition at 10 µg/mL (HepG2 [1]): 1.2%

SMILES: OCCCC[C@@H]1[C@H]2CCCN3CCC[C@H](CN1Cc1ccco1)[C@@H]23
inhibition at 10 µg/mL (HepG2 [1]): 33.2%

SMILES: OCCCC[C@@H]1[C@H]2CCCN3CCC[C@H](CN1CCc1ccccc1)[C@@H]23
inhibition at 10 µg/mL (HepG2 [1]): 34.6%

SMILES: CCOCCCC[C@@H]1[C@H]2CCCN3CCC[C@H](CN1Cc1ccccc1)[C@@H]23
inhibition at 10 µg/mL (HepG2 [1]): 2.1%

SMILES: COCCCC[C@@H]1[C@H]2CCCN3CCC[C@H](CN1Cc1ccc(F)cc1)[C@@H]23
inhibition at 10 µg/mL (HepG2 [1]): 6.8%

SMILES: CCOCCCC[C@@H]1[C@H]2CCCN3CCC[C@H](CN1Cc1ccc(F)cc1)[C@@H]23
inhibition at 10 µg/mL (HepG2 [1]): 5.1%

SMILES: COCCCC[C@@H]1[C@H]2CCCN3CCC[C@H](CN1Cc1ccc(Cl)cc1)[C@@H]23
inhibition at 10 µg/mL (HepG2 [1]): 0.3%

SMILES: CCOCCCC[C@@H]1[C@H]2CCCN3CCC[C@H](CN1Cc1ccc(Cl)cc1)[C@@H]23
inhibition at 10 µg/mL (HepG2 [1]): 0.2%

SMILES: COC(=O)CCC[C@@H]1[C@H]2CCCN3CCC[C@@H](CN1Cc1ccc(F)cc1)[C@@H]23
inhibition at 10 µg/mL (HepG2 [1]): 0.8%

SMILES: OCCCC[C@@H]1[C@H]2CCCN3CCC[C@@H](CN1Cc1ccc(F)cc1)[C@@H]23
inhibition at 10 µg/mL (HepG2 [1]): 0.1%

SMILES: OCCCC[C@@H]1[C@H]2CCCN3CCC[C@@H](CN1Cc1ccc(Cl)cc1)[C@@H]23
inhibition at 10 µg/mL (HepG2 [1]): 4.9%

IC50 (HepG2 [2]): 15.4 µg/mL
SMILES: O=C(O)CCC[C@@H]1[C@H]2CCCN3CCC[C@H](CN1C(=O)CBr)[C@@H]23

SMILES: O=C1CCC[C@@H]2[C@H]3CCCN4CCC[C@H](CN12)[C@@H]34 [SOPHORIDINE]
IC50 (HepG2 [2]): > 20 µg/mL

IC50 (HepG2 [2]): 1.66 µM
IC50 (HCT-116): 4.32 µM
IC50 (NCI-H1299): 11 µM
IC50 (MCF7): 14.3 µM
IC50 (KB): > 200 µM
SMILES: CC[C@@]1(O)C(=O)OCc2c1cc1n(c2=O)Cc2cc3c(CN(C)C)c(O)ccc3nc2-1 [TOPOTECAN]
inhibition at 10 µg/mL (HepG2 [1]): 72.6%
IC50 [3]: 0.16 µM
